RORa inhibitor – inhibitors of orphan receptor RORA, primary screen, cell-based, luminescence. Nuclear receptor ROR-alpha (Homo sapiens), P35398. CHO-K1 Gal4-RORA LBD luciferase reporter. inhibition, % at 10 µM. 0.43% of 65,000 active;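 active = inhibition above the mean of all tested compounds plus 3 SD, cut at about 52% in these data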;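 also: 0% = RORA-transfected cells with DMSO and 100% = mock-transfected cells lacking RORA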
Target sequence (P35398 whole entry, looked up, the tested form may be a part): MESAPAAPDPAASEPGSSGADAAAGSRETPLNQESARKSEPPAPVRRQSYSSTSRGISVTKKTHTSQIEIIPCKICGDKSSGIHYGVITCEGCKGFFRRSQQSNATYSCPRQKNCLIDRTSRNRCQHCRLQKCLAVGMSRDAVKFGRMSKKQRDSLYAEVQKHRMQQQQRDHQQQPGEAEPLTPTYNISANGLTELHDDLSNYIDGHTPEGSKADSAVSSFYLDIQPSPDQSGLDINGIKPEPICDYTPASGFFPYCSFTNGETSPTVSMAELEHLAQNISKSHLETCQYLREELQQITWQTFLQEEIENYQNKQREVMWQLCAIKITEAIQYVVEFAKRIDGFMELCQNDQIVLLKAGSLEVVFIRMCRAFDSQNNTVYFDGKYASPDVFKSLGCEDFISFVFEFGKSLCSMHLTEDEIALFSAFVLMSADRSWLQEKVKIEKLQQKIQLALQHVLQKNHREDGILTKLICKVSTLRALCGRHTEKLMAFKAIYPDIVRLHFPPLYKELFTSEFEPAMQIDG
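Test system: CHO-K1 cells with Gal4-hRORA LBD fusion and pG5-luc reporter / Compound: single concentration per compound, 10 µM final / Schedule: 20 h compound treatment, 37 °C / Signal: luminescence from basal luciferase reporter expression / Read-out: % inhibition / Control set: mock-transfected cells as 100%, +RORA DMSO cells as 0% / Replicates: tested once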
The depositor's hits bear a star. The sample as a whole holds a higher share of hits than the screen did.

CCc1ccc(-c2nnn(CCC(=O)OC)n2)cc1 was read as RORa inhibitor 53*.
Screening Cc1cccc2nc(=S)n(C(=O)c3ccco3)n12 returned RORa inhibitor -56.
Screening O=C1C(C=NCc2cccnc2)=C(O)c2ccccc21 returned RORa inhibitor -53.
Screening COc1ccc(CCNc2c(C)c(C)nc3ncnn23)cc1 returned RORa inhibitor 78*.
C=CCSC1=C(C#N)C(c2ccccc2)CC(=O)N1 (stereo unspecified) was read as RORa inhibitor -2.
`Cc1ccc(N(Cc2ccco2)C(=O)c2cccc(S(=O)(=O)N(C)C)c2)cc1` gave RORa inhibitor 5.
For CC(=O)N1CCC(N(C(=O)Nc2ccc(C)c(C)c2)C2CCCC2)CC1 the results were RORa inhibitor 11.
Cc1cc(=O)oc2c(CN3CCC(C)CC3)c(O)c(Cl)cc12 was read as RORa inhibitor 8.
For O=C1C2C3C=CC(C3)C2C(=O)N1c1ccc(-c2nc3ccccc3o2)cc1 (stereo unspecified) the results were RORa inhibitor -73.
For COc1cc2cc(CN(Cc3nnnn3Cc3ccccc3)CC3CCCO3)c(=O)[nH]c2cc1OC (stereo unspecified) the results were RORa inhibitor 20.
Screening O=C(Nc1nnc(C(F)(F)F)s1)c1cccnc1 returned RORa inhibitor -66.
`CC(=O)Nc1ccc(S(=O)(=O)NCCNC(=O)c2ccccc2F)cc1` gave RORa inhibitor 4.
COc1ccc(NC(=O)c2cc(-c3ccccc3OC)on2)cc1 was read as RORa inhibitor -49.
CCc1ccc(NC(=O)c2noc3c2CCCCC3)cc1 was read as RORa inhibitor -67.
Screening Cc1nc(NC(=O)c2csc3ccccc23)sc1C returned RORa inhibitor 5.
Screening CC(=O)c1ccc(N2CCN(c3ccc(C(F)(F)F)cn3)CC2)cc1 returned RORa inhibitor 54*.
COCC(C)n1c(COc2ccccc2F)nnc1SCc1c(C)noc1C (stereo unspecified) was read as RORa inhibitor 17.
`CCOC(=O)N1CC=C2C(C#N)=C(N)C(C#N)(C#N)[C@H](c3ccc(OC(C)C)c(OCC)c3)[C@H]2C1` gave RORa inhibitor 0.
Screening COc1cccc(NS(=O)(=O)c2ccc3[nH]cc(C(=O)NCCN4CCOCC4)c(=O)c3c2)c1 returned RORa inhibitor 8.
`COCCCNc1nc2c(c(=O)[nH]c(=O)n2C)n1CC(O)COc1ccccc1C` (stereo unspecified) gave RORa inhibitor -8.
For Cn1cnnc1SCC(=O)Nc1ccccc1C(=O)NC1CCCC1 the results were RORa inhibitor -4.
Screening COCCn1nnnc1C(c1ccc(C)cc1)N1CCN(Cc2ccc3c(c2)OCO3)CC1 (stereo unspecified) returned RORa inhibitor 9.
`O=C(COc1cc(Cl)c(Cl)cc1Cl)Nc1ccncc1` gave RORa inhibitor -5.
CS(=O)(=O)c1ccc2nc(NC(=O)c3ccco3)sc2c1 was read as RORa inhibitor -66.
For O=C(Nc1ccc(CN2CCOCC2)cc1)c1cccc(F)c1 the results were RORa inhibitor -37.
COCCN(CCOC)c1ncnc2c1cnn2-c1ccc(Cl)cc1 was read as RORa inhibitor -55.
Fc1ccc(-c2nnc(-c3ccc(Cl)cc3)o2)cc1 was read as RORa inhibitor -56.
`CCOC(=O)N1CCN(C(=O)c2ccc3c(=O)n(Cc4ccccc4)c(=S)[nH]c3c2)CC1` gave RORa inhibitor 4.
CCOc1ccccc1Nc1ncnc2ccccc12 was read as RORa inhibitor -14.
Screening CC1=C(C(=O)Nc2ccccc2)C(c2ccccn2)n2nc(CCCO)nc2N1 (stereo unspecified) returned RORa inhibitor -5.
Cc1cc(C)n(-c2ncnc3c2oc2ccccc23)n1 was read as RORa inhibitor 10.
`COc1cccc(NC(=O)Cc2nnc(SCC(=O)c3ccccc3)n2C)c1` gave RORa inhibitor 3.
Screening Cc1ccc(NC(=O)c2nnn(-c3cc(C)cc(C)c3)c2N)cc1 returned RORa inhibitor -66.
`Cc1cccc(-n2ncc3c(N(CCO)CCO)ncnc32)c1` gave RORa inhibitor -68.
Screening O=C(CSc1nnc(COc2cccc3cccnc23)o1)N1CCc2ccccc21 returned RORa inhibitor 59*.
For CCOc1nc(-c2ccccc2)ccc1-c1noc(COC)n1 the results were RORa inhibitor -3.
O=P(O)(CCc1ccccn1)CN1CCCCC1 was read as RORa inhibitor -4.
`Cc1cc(/C=N/n2cnnc2)c(C)n1-c1ccc(OCc2ccccc2F)cc1` gave RORa inhibitor 62*.
Screening NS(=O)(=O)c1ccc(CCNC(=O)NC2(C(F)(F)F)Oc3ccccc3O2)cc1 returned RORa inhibitor 8.
For Cc1c(N/C=C/C(=O)c2cccs2)c(=O)n(-c2ccccc2)n1C the results were RORa inhibitor -22.
COc1ccc(-c2nc(-c3cccc(C)c3)no2)cc1OC was read as RORa inhibitor -61.
`Nc1nnnn1/N=C/C(Br)=C/c1ccccc1` gave RORa inhibitor 77*.
Screening c1ccc2nc3c(nc2c1)[nH]c1ccccc13 returned RORa inhibitor -50.
For CC1=C(C(=O)Nc2ccccn2)C(c2ccccc2)n2ncnc2N1 (stereo unspecified) the results were RORa inhibitor 7.
Screening COc1cccc2sc(Nc3nc(-c4ccccn4)cs3)nc12 returned RORa inhibitor 69*.
`Cc1cc(NC(=O)Cn2cnc3c(cnn3C(C)(C)C)c2=O)no1` gave RORa inhibitor 6.
Screening CN(C)c1ccc(-c2nc3ccccc3n2C)cc1 returned RORa inhibitor 62*.
COc1cccc(Cn2c(NCc3ccco3)nc3c2c(=O)n(C)c(=O)n3C)c1 was read as RORa inhibitor 62*.
For Cc1ccc(CN2C(=O)CCC2C(=O)N2CCN(c3ccc(F)cc3)CC2)cc1 (stereo unspecified) the results were RORa inhibitor -11.
CCOc1ccccc1C1CC(=O)Nc2cc(OC)c(OC)c(OC)c21 (stereo unspecified) was read as RORa inhibitor 6.
Screening c1ccc2c(c1)CCN(c1nc3cc4c(cc3s1)OCCO4)C2 returned RORa inhibitor 64*.
`C/C(=C\C(=O)c1ccc(C)o1)Nc1ccc(C(=O)O)cc1C` gave RORa inhibitor -4.
`Cc1cc(C)n(-c2nc(C)nc(N)n2)n1` gave RORa inhibitor -24.
`O=C(CN(CCc1ccccc1)C(=O)CNS(=O)(=O)c1ccccc1)NCC1CCCO1` (stereo unspecified) gave RORa inhibitor 5.
`Cc1cc(N2CCCCC2)n2ncc(-c3ccc(Cl)cc3)c2n1` gave RORa inhibitor -87.
`CCOc1ccc(-c2nnc(SCC(=O)N3CCN(c4ccccc4)CC3)o2)cc1` gave RORa inhibitor -8.
CCOC(=O)N1CCN(C(=O)c2cnn3ccccc23)CC1 was read as RORa inhibitor -2.
Screening CCn1c(NCc2ccccn2)nc2c1c(=O)n(C)c(=O)n2C returned RORa inhibitor -2.
For CC(=O)Nc1ccc2oc(-c3cc(F)c(F)cc3Cl)nc2c1 the results were RORa inhibitor -52.
`O=C(Cc1ccccc1)Nc1c(C(=O)N2CCOCC2)cnn1-c1ccccc1` gave RORa inhibitor -11.
`Cc1ccc(S(=O)(=O)c2cc3c(=O)n4ccccc4nc3n(CC3CCCO3)c2=N)cc1C` (stereo unspecified) gave RORa inhibitor 7.
For O=C(Nc1ccc(N2CCOCC2)cc1)c1cnsn1 the results were RORa inhibitor 69*.
O=C(COC(=O)CNC(=O)c1ccco1)NCCN1C(=O)CSC1=O was read as RORa inhibitor -16.
COc1cc(NC(=O)c2csc3c2CCCC3)ncn1 was read as RORa inhibitor -56.

Screening data from PubChem BioAssay.
